Compounds with a hit are over-represented: about 3.1% of the library has one in this group of screens.
HSP90 refold inh – HSP90 refolding inhibition in rabbit reticulocyte lysate; luciferase refolding luminescence, 3 h; inhibition, % at 5.6 µM; 0.91% of 290,000 active; AID 1789;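 active means inhibition above the screen-wide mean plus 3 SD, computed separately per campaign, cut at about 16% in these data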;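 further: 0% = DMSO wells and 100% = 60 µM geldanamycin wells; inhibitors lower the luminescence because luciferase stays unfolded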
HKDC1 inhibitor – HKDC1 (human) hexokinase inhibition | recombinant HKDC1, G6PDH/diaphorase resazurin coupled fluorescence | inhibition, % at 20 µM | 0.16% of 340,000 active;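 active means inhibition above about 35% when tested at 20 µM, limit read from the data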;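 further: plate controls were DMSO wells with enzyme for no effect and DMSO wells lacking enzyme for full effect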
Target sequence (Q2TB90 whole entry, looked up): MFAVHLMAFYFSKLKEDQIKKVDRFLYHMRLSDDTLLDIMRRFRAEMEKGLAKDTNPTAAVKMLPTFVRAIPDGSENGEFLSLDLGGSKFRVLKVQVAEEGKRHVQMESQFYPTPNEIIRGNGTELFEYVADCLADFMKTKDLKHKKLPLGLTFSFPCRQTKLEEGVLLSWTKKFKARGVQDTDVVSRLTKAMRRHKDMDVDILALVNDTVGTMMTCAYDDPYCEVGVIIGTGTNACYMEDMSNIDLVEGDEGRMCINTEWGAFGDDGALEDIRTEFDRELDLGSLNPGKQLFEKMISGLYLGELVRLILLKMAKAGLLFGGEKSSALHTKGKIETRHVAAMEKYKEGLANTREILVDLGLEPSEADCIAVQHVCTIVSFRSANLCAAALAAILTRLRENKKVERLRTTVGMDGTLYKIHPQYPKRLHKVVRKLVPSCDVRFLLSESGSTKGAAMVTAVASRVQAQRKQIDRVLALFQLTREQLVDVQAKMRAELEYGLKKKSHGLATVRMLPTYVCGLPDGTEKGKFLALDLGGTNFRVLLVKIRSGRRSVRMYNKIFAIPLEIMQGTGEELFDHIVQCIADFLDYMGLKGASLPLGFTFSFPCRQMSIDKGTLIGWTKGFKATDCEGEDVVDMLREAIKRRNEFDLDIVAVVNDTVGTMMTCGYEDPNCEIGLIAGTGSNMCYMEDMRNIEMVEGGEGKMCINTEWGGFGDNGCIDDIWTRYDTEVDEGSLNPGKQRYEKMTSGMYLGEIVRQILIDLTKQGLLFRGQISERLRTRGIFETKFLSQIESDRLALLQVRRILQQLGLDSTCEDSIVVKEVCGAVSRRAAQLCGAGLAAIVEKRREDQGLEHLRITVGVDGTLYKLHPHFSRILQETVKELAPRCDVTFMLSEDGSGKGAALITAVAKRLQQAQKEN
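Test system: recombinant HKDC1 (HK5) hexokinase enzyme, produced in-house / Doses: 20 µM test compound, 1% DMSO / Timing: 90 min, room temperature / Detection: G6PDH/diaphorase-coupled fluorescence, 1 mM NADP, 100 µM resazurin, 525/613 nm / Control set: DMSO wells with and without enzyme mix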
HSF1 inhib – HSF1 inhibition; NIH3T3-HGL HSE-luciferase, MG132-induced, luminescence 8 h; hits give low values; activity change, negative = inhibition, % at 7.5 µM (by protocol); 0.77% of 300,000 active;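 active means more than half of replicate wells show activity change below -50%, luminescence cut by over half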;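 further: luciferase reports HSF-1 transcriptional activity via heat shock element; 0% = median of DMSO wells and -100% = zero luminescence signal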
Hsp70 act – switches on Hsp70 transcription. AID 1203. 0.04% of 200,000 active. HeLa Hsp70 promoter luciferase reporter, luminescence; scaled: vehicle 0, proteasome-inhibitor control 100%. activation, % at 10 µM;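 active means activation above the mean across all tested compounds plus 3 SD, cutoff set per campaign, cut at about 5.5% in these data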;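 further: 100% = MG132 at 30 µM as the positive control and 0% = DMSO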
Tb hexokinase – T. brucei hexokinase 1 inhibition; recombinant TbHK1, G6PDH-coupled NADH A340; inhibition, % at 10 µM; 0.11% of 220,000 active;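 active means inhibition of 50% or more in the single-dose primary screen; inactive means inhibition below 50%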
HSF1 activator – increases HSF-1 driven luciferase reporter signal | 1.7% of 300,000 active | activation, % at 9 µM | NIH3T3-HGL HSF-1 luciferase reporter, MG132, 8 h; 100% = twice DMSO control signal | AID 504408;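 active means mean replicate activation of at least 50% with a set share of replicates each reaching 50%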;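 further: 0% = median of the neutral control wells and 100% = twice that signal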
HSP90 inh confirm – HSP90 inhibition, confirmation assay | shares compounds with HSP90 refold inh | rabbit reticulocyte lysate, luciferase refolding luminescence, 3 h | 64% of 2,300 active | inhibition, % at 5.9 µM; in the data active means inhibition above about 18%;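 further: 0% = vehicle wells and 100% = reference inhibitor wells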
luciferase ctr – blocks native firefly luciferase in HSP90 counter-screen | shares compounds with HSP90 refold inh | purified native firefly luciferase, luminescence | inhibition, % at 5.9 µM | 48% of 2,300 active | AID 1847;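 active means inhibition above the mean inhibition of all tested sample wells plus 3 SD, cut at about 10% in these data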;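 further: 0% = DMSO with luciferase and 100% = wells lacking luciferase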
* = called active by the depositor; ? = inconclusive; nt = not tested or not shown.

SMILES	HSP90 refold inh	HKDC1 inhibitor	HSF1 inhib	Hsp70 act	Tb hexokinase	HSF1 activator	HSP90 inh confirm	luciferase ctr
CCOC(=O)/C=c1/s/c(=C/c2ccc3cc(OC)ccc3c2)c(=O)n1CC(=O)NCc1ccc2c(c1)OCO2	nt	-1	nt	nt	nt	nt	nt	nt
Cc1oc(-c2ccc3c(c2)OCCO3)cc1C(=O)NC(Cc1ccccc1)C(=O)O (configuration not stated)	39*	-2	6	0	-7	-15	65*	18*
CSCCC(N=C1NS(=O)(=O)c2ccccc21)C(=O)NCCc1ccccc1 (configuration not stated)	-4	-2	-2	nt	nt	3	nt	nt
c1ccc(-c2nc3cnccn3c2Nc2ccc3c(c2)OCCO3)cc1	-4	6	2	0	-17	14	nt	nt
O=C(NCc1ccccc1F)c1ccncc1	2	-5	3	nt	nt	-17	nt	nt
CC(CCN1CCC(n2nccc2NC(=O)c2ccccc2Cl)CC1)c1ccccc1 (configuration not stated)	-1	-5	-13	nt	nt	-2	nt	nt
Cc1cc(C)cc(NC(=O)Cc2ccc(-n3cccc3)cc2)c1	4	-12	-3	0	-2	19	nt	nt
Cc1nnc(SCC(=O)Nc2ncc3c(n2)CC(c2ccccc2)CC3=O)s1 (configuration not stated)	35*	-2	7	0	-4	33	-3	-6
COc1ccc(NC(=O)c2ccccn2)cc1	35*	-4	-19	0	-9	4	64*	47*
COc1cc(SC)ccc1C(=O)Nc1ncc(C)s1	80*	-4	-38	-1	-28	-46	88*	85*
COc1cccc(C=NNc2ccc([N+](=O)[O-])cn2)c1OC	nt	-4	nt	nt	nt	nt	nt	nt
CCC(=O)Nc1ccc2nc(C3CC3)n(Cc3ccc(C(C)(C)C)cc3)c(=O)c2c1	22*	-5	-59*	nt	-13	-64	21*	17*
Cc1occc1C(=O)NCCCCNC(=O)c1ccoc1C	2	0	-4	0	6	7	nt	nt
Nn1cnnc1N/N=C/c1cccc(Cl)c1Cl	-2	-4	29	nt	nt	?	nt	nt
Brc1ccc2c(c1)C(c1ccc(N3CCOCC3)cc1)=NNC(c1cccs1)=N2	-1	2	20	0	-20	39	nt	nt
O=CN(/C=C1\Sc2ccccc2C1=O)Cc1ccccc1	34*	11	0	0	-12	27	0	-12
O=C(c1cn(-c2ccccc2)nc1-c1cccnc1)N1CCN(S(=O)(=O)c2ccc(Cl)cc2)CC1	nt	0	nt	nt	nt	nt	nt	nt
O=C(NCCc1cscn1)C1CCC(=O)N(Cc2ccc(Cl)cc2)C1 (configuration not stated)	-4	-5	-2	nt	nt	10	nt	nt
CCSc1nsc(NC(=O)Nc2cccc(F)c2)n1	1	-1	-10	nt	nt	3	nt	nt
CC1Cc2cc(/C(O)=C3/C(=O)C(=O)N(CCCn4ccnc4)C3c3ccco3)ccc2O1 (configuration not stated)	42*	2	nt	0	-19	nt	40*	39*
CC(C)(C)C(=O)N1CCc2cc(-c3csc(N)n3)ccc21	57*	-8	?	0	0	-51	76*	70*
CC(C)(C)c1ccc(C(=O)Nc2cnccn2)cc1	18*	-8	3	0	-1	27	50*	37*
O=C(COc1ccc(F)cc1)Nc1nnc(S(=O)(=O)N2CCCC2)s1	1	-4	1	nt	nt	9	nt	nt
CCNC(=S)NNC(=O)c1cc(-c2ccc(OCC)cc2)nc2ccccc12	50*	-12	-41	-1	-12	-55	74*	25*
CC1CCCC(NC(=O)CCS(=O)(=O)c2cc3c(cc2Cl)NC(=O)CO3)C1C (configuration not stated)	2	-4	-3	nt	nt	-5	nt	nt
SMILES	HSP90 refold inh	HKDC1 inhibitor	HSF1 inhib	Hsp70 act	Tb hexokinase	HSF1 activator	HSP90 inh confirm	luciferase ctr
C#CCOCCOCCOCCNc1nc(N2CCN(C(=O)[C@H](Cc3cc4ccccc4[nH]3)n3cc([C@@H](N)C(C)CC)nn3)CC2)nc(N2CCN(C(=O)[C@H](Cc3cc4ccccc4[nH]3)n3cc([C@@H](N)Cc4ccc(O)cc4)nn3)CC2)n1 (some centres not stated)	21*	nt	-12	0	22	-12	27*	-8
CCOC(=O)c1c(NC(C)=O)sc2c(O)cccc12	-2	8	4	0	-3	5	nt	nt
Cn1c(N)c(C(C[N+](=O)[O-])c2c(F)cccc2Cl)c(=O)n(C)c1=O (configuration not stated)	1	-5	7	nt	nt	7	nt	nt
CCOc1ccc(C(=O)O/N=C(\N)c2ccccn2)cc1	82*	0	-80*	nt	nt	-84	82*	91*
COc1ccc(NC(=O)CN2CCCC2)cc1	-1	-5	2	nt	nt	-1	nt	nt
Cc1ccc(N2CC(O)=C(c3nc4ccccc4c(=O)[nH]3)C2=N)cc1C	25*	6	0	0	0	5	-11	-10
O=C(O)c1cccc(N/N=C/c2cccc3ccccc23)c1	63*	4	-2	nt	nt	-13	87*	90*
CCC(=O)Nc1ccccc1C(=O)OCC(=O)c1ccccc1	52*	3	35	0	4	79*	66*	-30
Cc1ccc(C(=O)NCC(=O)OC(C)C(=O)Nc2ccc(N3CCOCC3)cc2)s1 (configuration not stated)	20*	12	3	nt	1	-2	-4	-13
Cc1nnc2sc(-c3ccc(N(C)C)cc3)nn2c1=O	20*	5	16	nt	nt	20	8	-10
Cn1cccc1C(=O)OCc1cc(-c2ccco2)on1	nt	-2	nt	nt	nt	nt	nt	nt
Cc1ccc(C(=O)O/N=C(\N)c2ccccn2)cc1	78*	-3	-81*	nt	nt	-84	86*	94*
CCOC(=O)CNC(=O)Cn1cnc2c(nnn2-c2ccc(OC)cc2)c1=O	-4	-2	-3	nt	nt	-9	nt	nt
COc1ccc(C(=O)NNC(=O)C(=O)NC2CCCCC2)cc1	19*	-6	7	nt	nt	0	0	-1
O=C1N=C(N2CCCC2)S/C1=C\C=C\c1ccccc1	36*	0	-76*	nt	-34	-79	56*	54*
Cc1ccc(NC(=O)c2ccc([N+](=O)[O-])o2)cc1C	2	1	nt	0	-16	nt	nt	nt
O=C1CCN(Cc2ccc(O)cc2)CCN1CCO	-2	5	0	nt	nt	-14	nt	nt
O=C(Nc1ccccc1C(F)(F)F)c1cc(-c2ccccc2O)on1	21*	-12	23	1	-7	65*	2	-9
O=C(CN1CCN(c2ccccc2)CC1)N1N=CCC1c1ccccc1 (configuration not stated)	39*	-7	-6	0	-1	-3	-9	-9
O=C1OC2(c3ccccc31)c1ccccc1-c1ccccc12	nt	3	nt	nt	nt	nt	nt	nt
CC1CN(c2nc3ccccc3nc2NS(=O)(=O)c2ccccc2)CC(C)O1 (configuration not stated)	nt	-6	nt	nt	nt	nt	nt	nt
CC12CCC(=O)N1C(C(=O)Nc1nnc(SCc3ccccc3F)s1)CS2 (configuration not stated)	-1	3	4	nt	nt	2	nt	nt

Screens deposited in PubChem BioAssay by several laboratories.
